ChEMBL document CHEMBL4184143 (J Med Chem, 2017)
pKd: −log10 of the molar value.

What was measured:
[1] = system: MV4-11; test: Induction of apoptosis in human MV4-11 cells assessed as upregulation of cleaved PARP protein level after 24 hrs by Western blot method; assay type: functional, cell-based
In short: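 MV4;11 cells were exposed to compound for 24 h and lysed in RIPA buffer with protease inhibitors. Lysates were separated on 4–20% SDS-PAGE, blotted to PVDF and probed for PARP, cleaved PARP and p21, with β-actin as loading control.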

[2] = target: Histone acetyltransferase p300 (Homo sapiens, UniProt Q09472); test: Binding affinity to human partial length EP300 (A1040 to G1161 residues) expressed in bacterial expression system by BROMOscan assay
[3] = system: Mus musculus; test: Toxicity in SCID mouse implanted with human MV-411 cells assessed as weight loss at 50 mg/kg, po qd measured 2 to 3 times weekly during treatment and weekly post dose; assay type: organism-based; conditions: in vivo
In short: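 At ~100 mm3, mice were randomized to treatment or vehicle control. Tumors were measured by electronic calipers. Animals were checked daily for signs of toxicity and weighed 2–3 times weekly on treatment, then at least weekly afterwards.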

[4] = Aqueous solubility of the compound in 5% DMSO/10% cremophor/85% saline; assay type: physicochemical; conditions: buffer
[5] = AUC (0 to t) in Sprague-Dawley rat at 5 mg/kg, iv by LC/MS method; assay type: ADME, organism-based; conditions: in vivo
In short: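 Sprague Dawley rats were dosed iv at 5 mg/kg or orally at 25 mg/kg, with compound dissolved in 20% (v/v) PCP/70% (v/v) PBS vehicle. Blood was drawn by catheter at 0, 5, 15, 30 min and 1, 2, 4, 6, 8, 24 h and spun to plasma, which was stored at −80 °C. Plasma drug was quantified by a validated LC–MS/MS method, and parameters were derived noncompartmentally.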

[6] = Half life in SCID mouse at 25 mg/kg, po by LC/MS method; assay type: ADME, organism-based; conditions: in vivo
[7] = Half life in Sprague-Dawley rat at 5 mg/kg, iv by LC/MS method; assay type: ADME, organism-based; conditions: in vivo
[8] = target: Bromodomain-containing protein 4 (Homo sapiens, UniProt O60885); test: Binding affinity to human partial length BRD4 bromodomain 2 long isoform (K333 to E460 residues) expressed in bacterial expression system by BROMOscan assay
[9] = target: Nucleosome-remodeling factor subunit BPTF (Homo sapiens, UniProt Q12830); test: Binding affinity to human partial length FALZ (S2791 to H2911 residues) expressed in bacterial expression system by BROMOscan assay

Histone acetyltransferase p300, sequence (Q09472 whole entry, the tested form may be a part): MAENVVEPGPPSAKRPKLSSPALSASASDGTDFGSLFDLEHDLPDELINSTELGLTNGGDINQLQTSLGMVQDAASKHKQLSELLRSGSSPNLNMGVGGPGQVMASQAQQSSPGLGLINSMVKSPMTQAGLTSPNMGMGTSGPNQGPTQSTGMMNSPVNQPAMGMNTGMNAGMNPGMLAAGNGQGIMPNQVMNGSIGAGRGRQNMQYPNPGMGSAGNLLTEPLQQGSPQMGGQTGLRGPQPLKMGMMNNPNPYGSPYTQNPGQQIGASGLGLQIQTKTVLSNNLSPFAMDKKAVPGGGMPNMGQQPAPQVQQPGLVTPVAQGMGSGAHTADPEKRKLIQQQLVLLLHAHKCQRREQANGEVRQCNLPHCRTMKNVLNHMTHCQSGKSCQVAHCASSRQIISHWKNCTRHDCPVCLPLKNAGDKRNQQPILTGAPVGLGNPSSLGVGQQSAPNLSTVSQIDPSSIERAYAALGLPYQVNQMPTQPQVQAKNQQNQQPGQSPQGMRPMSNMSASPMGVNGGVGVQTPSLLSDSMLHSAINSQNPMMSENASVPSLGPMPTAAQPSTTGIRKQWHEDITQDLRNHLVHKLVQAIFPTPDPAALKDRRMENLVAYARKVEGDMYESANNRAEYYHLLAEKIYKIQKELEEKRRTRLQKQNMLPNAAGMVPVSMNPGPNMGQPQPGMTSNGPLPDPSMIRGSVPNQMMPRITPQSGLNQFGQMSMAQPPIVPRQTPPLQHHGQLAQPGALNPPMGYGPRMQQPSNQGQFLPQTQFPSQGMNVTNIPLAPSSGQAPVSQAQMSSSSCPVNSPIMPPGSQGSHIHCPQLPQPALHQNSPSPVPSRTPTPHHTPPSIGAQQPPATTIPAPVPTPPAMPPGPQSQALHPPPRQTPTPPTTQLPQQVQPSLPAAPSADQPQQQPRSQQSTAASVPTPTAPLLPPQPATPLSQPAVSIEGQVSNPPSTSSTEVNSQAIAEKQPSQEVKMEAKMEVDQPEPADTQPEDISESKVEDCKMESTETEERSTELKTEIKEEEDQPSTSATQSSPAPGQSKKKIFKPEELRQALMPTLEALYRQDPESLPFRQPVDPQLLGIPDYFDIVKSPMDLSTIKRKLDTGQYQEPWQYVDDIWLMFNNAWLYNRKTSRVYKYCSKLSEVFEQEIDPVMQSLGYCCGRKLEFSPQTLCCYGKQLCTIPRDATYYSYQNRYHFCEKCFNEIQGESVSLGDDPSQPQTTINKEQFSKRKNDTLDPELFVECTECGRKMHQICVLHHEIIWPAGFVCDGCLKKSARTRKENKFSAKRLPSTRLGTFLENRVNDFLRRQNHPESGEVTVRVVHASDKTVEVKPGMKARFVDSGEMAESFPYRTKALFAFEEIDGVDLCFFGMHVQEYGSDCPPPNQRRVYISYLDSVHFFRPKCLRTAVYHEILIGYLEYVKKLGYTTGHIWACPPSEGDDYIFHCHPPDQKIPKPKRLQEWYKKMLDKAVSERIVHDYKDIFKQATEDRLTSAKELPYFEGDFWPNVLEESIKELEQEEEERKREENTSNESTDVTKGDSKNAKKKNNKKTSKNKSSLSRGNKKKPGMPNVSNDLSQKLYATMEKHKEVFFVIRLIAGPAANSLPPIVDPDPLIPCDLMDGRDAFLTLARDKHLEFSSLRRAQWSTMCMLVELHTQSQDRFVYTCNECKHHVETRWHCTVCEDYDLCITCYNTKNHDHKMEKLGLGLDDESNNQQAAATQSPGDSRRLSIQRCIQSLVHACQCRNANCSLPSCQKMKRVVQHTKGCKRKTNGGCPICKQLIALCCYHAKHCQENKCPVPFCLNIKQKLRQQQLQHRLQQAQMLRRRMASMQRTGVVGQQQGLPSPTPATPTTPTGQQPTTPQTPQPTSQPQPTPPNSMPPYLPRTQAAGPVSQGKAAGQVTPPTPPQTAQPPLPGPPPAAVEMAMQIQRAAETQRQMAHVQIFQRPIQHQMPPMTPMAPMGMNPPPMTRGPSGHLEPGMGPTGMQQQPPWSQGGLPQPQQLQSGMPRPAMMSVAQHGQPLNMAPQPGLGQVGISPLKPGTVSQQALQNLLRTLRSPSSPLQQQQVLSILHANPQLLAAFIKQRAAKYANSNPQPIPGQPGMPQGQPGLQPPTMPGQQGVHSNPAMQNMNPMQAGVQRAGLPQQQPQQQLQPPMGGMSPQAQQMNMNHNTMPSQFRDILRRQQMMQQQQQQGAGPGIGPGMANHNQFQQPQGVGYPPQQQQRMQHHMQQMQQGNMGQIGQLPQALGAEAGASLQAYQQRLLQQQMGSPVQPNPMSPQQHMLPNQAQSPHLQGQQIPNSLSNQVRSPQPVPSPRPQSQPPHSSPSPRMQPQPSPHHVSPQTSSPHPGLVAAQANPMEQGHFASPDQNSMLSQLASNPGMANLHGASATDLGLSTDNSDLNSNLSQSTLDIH

- pKd [2]: 6.26
- solubility [4]: Soluble
- AUC(0-t) [5]: 6340 ng·h/mL
- half-life [6]: 1.6 h
- half-life [7]: 2.4 h
- pKd [8]: 8.70
- pKd [9]: < 5.40
SMILES: COc1cc2c(cc1-c1c(C)noc1C)[nH]c1nc(C)nc(-c3ccnc4ccccc34)c12
- Activity [1]: Dose-dependent effect
- Activity [3]: Non-Toxic
